The list is not random: actives were taken first. Their share in the collection is about 4.1%.
KCNK9 block: inhibitors of human KCNK9 two-pore domain potassium channel; B-score at 10 µM; 1.2% of 310,000 active; HEK293 KCNK9, FluxOR thallium flux fluorescence; active compounds read low; Q9NPC2;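 active means ratio B-score over 3 SD below the library mean, with starting fluorescence within 5 SD of its mean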;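 further: negative B-score means less thallium flux so channel inhibition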
KCNQ1 inh: blocks the human KCNQ1 potassium channel. P51787. CHO-K1 KCNQ1, FluxOR thallium flux fluorescence; active compounds read high. B-score at 10 µM. 1.3% of 310,000 active;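 active means compounds whose thallium flux B-score, printed positive for inhibition, exceeds three library SD while starting fluorescence stays within three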;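 further: channel opened by potassium depolarization with thallium stimulus after 20 min compound exposure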
KCNQ1 pot: human KCNQ1 channel potentiation or activation; P51787; CHO-K1 KCNQ1, thallium flux FluxOR fluorescence; active compounds read high; B-score at 10 µM; 0.35% of 310,000 active;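 active means fluorescence ratio B-score, a plate-corrected score, at least three library SD, with initial intensity B-score within 5 SD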
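Doses: Single concentration per compound, DMSO matched to controls | Test system: KCNQ1-transfected CHO-K1 cells | Timing: 90 min dye loading and 20 min compound exposure, both at room temperature | Measured by: Kinetic FluxOR thallium fluorescence, 10-s 1-Hz baseline, 110-s post-stimulus read | Medium: Assay buffer with matched DMSO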
hERG rescue: shields human hERG channel from block by proarrhythmic agents | activation (rescue from dofetilide block), less the hit threshold, % at 10 µM | CHO-hERG, FluxOR thallium flux, dofetilide IC70 present | Q12809 | 0.51% of 310,000 active;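 active means activation above the mean of controls blocked by dofetilide plus 5 SD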;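 further: thallium influx through hERG after potassium depolarization seen as dye fluorescence rise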
KCNK3 inh: human KCNK3 channel inhibition, primary screen | O14649 | CHO-KCNK3 thallium flux, FluxOR fluorescence; active compounds read low | B-score at 10 µM | 0.84% of 340,000 active | AID 602410;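 active means B-score under library mean minus 4 SD, starting fluorescence ratio at most library mean plus 5 SD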;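 further: more negative B-score means stronger inhibition of thallium flux through KCNK3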
KCC2 mod: modulators of human KCC2 chloride dependent transport; Q9H2X9; AID 1456; 2.2% of 190,000 active; B-score of Tl+ flux slope (higher = more flux/activation; lower = inhibition) at 10 µM; KCC2 cells, thallium flux FluoZin-2 fluorescence;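 active means thallium flux slope and its plate-corrected score both differing from the plate sample mean at a set confidence after two filtering rounds, in either direction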;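 further: slope of fluorescence scaled to starting intensity during 10 to 20 s after thallium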
Target sequence (Q9H2X9 whole entry, looked up): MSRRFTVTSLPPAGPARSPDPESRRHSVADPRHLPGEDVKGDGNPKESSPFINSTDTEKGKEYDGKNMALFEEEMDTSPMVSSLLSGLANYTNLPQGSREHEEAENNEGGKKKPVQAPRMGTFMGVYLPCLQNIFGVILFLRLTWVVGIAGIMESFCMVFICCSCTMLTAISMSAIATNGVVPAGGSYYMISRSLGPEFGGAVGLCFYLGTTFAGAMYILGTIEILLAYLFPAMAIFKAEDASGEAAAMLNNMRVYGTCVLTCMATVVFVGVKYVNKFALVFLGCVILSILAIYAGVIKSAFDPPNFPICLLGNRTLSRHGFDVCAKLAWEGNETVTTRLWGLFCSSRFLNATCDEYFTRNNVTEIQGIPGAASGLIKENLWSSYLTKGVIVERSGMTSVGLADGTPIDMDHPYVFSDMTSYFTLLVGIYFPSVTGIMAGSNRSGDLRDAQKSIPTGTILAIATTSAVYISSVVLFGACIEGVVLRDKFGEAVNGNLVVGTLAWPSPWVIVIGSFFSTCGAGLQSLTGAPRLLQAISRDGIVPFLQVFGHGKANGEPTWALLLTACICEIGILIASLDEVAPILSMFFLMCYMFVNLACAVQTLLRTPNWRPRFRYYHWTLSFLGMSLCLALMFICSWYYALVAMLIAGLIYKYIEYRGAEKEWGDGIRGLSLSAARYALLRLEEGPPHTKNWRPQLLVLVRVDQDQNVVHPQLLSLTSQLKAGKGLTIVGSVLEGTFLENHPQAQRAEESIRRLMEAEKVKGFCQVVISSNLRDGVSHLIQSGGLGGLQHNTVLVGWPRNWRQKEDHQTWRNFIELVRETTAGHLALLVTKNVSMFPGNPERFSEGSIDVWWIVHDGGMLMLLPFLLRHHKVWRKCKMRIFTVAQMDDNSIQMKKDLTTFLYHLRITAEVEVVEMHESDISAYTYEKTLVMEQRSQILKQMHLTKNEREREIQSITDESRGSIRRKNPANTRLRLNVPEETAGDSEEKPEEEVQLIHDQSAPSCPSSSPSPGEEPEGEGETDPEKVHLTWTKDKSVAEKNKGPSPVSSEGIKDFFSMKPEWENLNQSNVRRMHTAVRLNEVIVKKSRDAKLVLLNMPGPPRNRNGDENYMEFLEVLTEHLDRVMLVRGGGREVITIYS
Numbers without * were called inactive; i = inactive; x = not tested or not shown.

SMILES	KCNK9 block	KCNQ1 inh	KCNQ1 pot	hERG rescue	KCNK3 inh	KCC2 mod
CCCC(=O)Nc1ccc(C(=O)Nc2cc(C(F)(F)F)ccc2Cl)cc1	i	i	i	-5	i	0.38
Cc1cc(NCCCn2ccnc2)n2nc(C)c(-c3ccccc3)c2n1	i	6*	i	-15	i	-0.92
CC[n+]1ccc(/C=C/c2c[nH]c3ccccc23)cc1	i	10*	i	-24	i	x
COc1ccc(-c2ccc3c(c2)C2CC3CCN2C(=O)C2CCCCC2)cc1 (stereo not given)	x	x	x	x	i	x
Cc1ccc(S(=O)(=O)c2c(N)n(Cc3ccco3)c3nc4ccccc4nc23)cc1C	i	14*	i	-11	i	-0.39
O=C(CSc1ncccn1)NCc1cccc(Cl)c1	i	i	i	6.3*	i	0.037
CC(C)(C)c1ccc(CN(Cc2ccccc2)C(c2ccccn2)c2nnnn2C(C)(C)C)cc1 (stereo not given)	-7.4*	i	i	-8	i	1.1
COc1ccc(Nc2oc(COc3ccccc3F)nc2C#N)cc1	-8*	i	i	-10	i	x
CCC(C)n1cnc2c(c1=O)c1nc3ccccc3nc1n2Cc1ccc2c(c1)OCO2 (stereo not given)	-7.2*	7*	i	-9	x	-1.5
CCC(C)[C@H](NC(=O)N1CC(=O)Nc2ccccc21)C(=O)N[C@H](C(=O)O)c1ccccc1 (stereo not given in full)	i	i	i	-4	i	x
Cc1ccc(-n2ncc3c(=O)n(CC(=O)N4CCN(c5ccccc5F)CC4)cnc32)cc1C	i	i	7*	0	i	-0.0059
Cc1nn(CC(=O)N2CCN(S(=O)(=O)c3ccccc3)CC2)c(C)c1[N+](=O)[O-]	x	x	x	x	i	x
COc1ccc(CC(=O)Nc2ccc(S(=O)(=O)N3CCC(C)CC3)cc2)c(OC)c1	x	x	x	x	i	x
O=C(CSc1nc2ccccc2n1Cc1ccc(Cl)cc1)N/N=C/c1ccc(C(=O)O)cc1	-6.8*	i	i	-5	i	0.91
O=C(N/N=C/c1ccco1)c1cc(-c2ccccc2)nc2ccccc12	i	i	i	-12	i	x
COc1ccccc1NC(=O)N(Cc1ccccc1)C1=NCC(C)S1 (stereo not given)	i	i	i	-11	i	x
COc1ccc(C(C[N+](=O)[O-])c2c(C)[nH]n(-c3ccccc3)c2=O)cc1 (stereo not given)	i	7*	i	-17	i	x
O=C(Cc1ccc(Br)c2ccccc12)N/N=C/c1ccccn1	-7.1*	i	i	-9	i	-0.79
COc1ccc(OC)c(S(=O)(=O)N2CCN(c3ccccc3OC)CC2)c1	i	i	i	-9	i	x
Cc1cccc(NC(=O)c2ccc(NC(=O)c3ccccc3Br)cc2)c1	i	i	i	-7	i	x
COc1ccc(CCn2c(-c3ccccc3)nc3c(c(=O)c4ccccc4n3C)c2=O)cc1	i	i	i	-2	x	-0.53
COC(=O)[C@]1(C)N[C@H](CN(C)C(=O)c2ccc(F)cc2)[C@@H]2C(=O)N(Cc3ccccc3)C(=O)[C@@H]21	x	x	x	x	i	x
CCC(C)[C@@H](C(=O)N1CCNCC1)n1cc(CCCN=C(N)N)nn1 (stereo not given in full)	i	i	i	-4	i	0.18
CC[C@@]1(C(=O)OC)N[C@H](CN(C)C(=O)Nc2ccc(OC)cc2)[C@@H]2C(=O)N(C)C(=O)[C@@H]21	x	x	x	x	i	x
CCOC(=O)[C@@H]1CSCCS(=O)(=O)N1Cc1ccccc1Br	x	x	x	x	i	x
SMILES	KCNK9 block	KCNQ1 inh	KCNQ1 pot	hERG rescue	KCNK3 inh	KCC2 mod
Cc1cc(OCC(=O)NNC(=S)NC(=O)c2cccs2)ccc1Cl	i	i	15*	-20	i	x
CN(CC(=O)Nc1ccc(OC(F)(F)F)cc1)C1CCCCC1	i	i	i	-6	i	0.15
COc1cccc(NC(=O)NCC2CCN(Cc3ccc(F)cc3)CC2)c1	i	i	8*	-6	i	x
Cc1cc([N+](=O)[O-])ccc1NC(=S)NC(=O)Cc1ccccc1	i	i	i	-7	i	8.5*
CC(C)c1ccc(NC(=O)C(c2ccccc2)N(Cc2ccco2)C(=O)CC2NC(=O)NC2=O)cc1 (stereo not given)	i	8*	i	-10	i	-0.19
Cc1c(C(=O)NCCC2=CCCCC2)oc2ccc(S(=O)(=O)N3CCC4(CC3)OCCO4)cc12	i	i	i	-21	-9.1*	-1.1
O=C(Cn1nnc2ccccc2c1=O)NCCc1ccc(F)cc1	i	i	i	-4	x	-0.74
COc1c(C)cc(C(=O)C2CCCN(C(=O)c3ccoc3)C2)cc1C (stereo not given)	i	i	i	-12	i	x
O=C(CCc1ccc(O)c(O)c1)N/N=C/c1ccc2c(c1)OCO2	i	6*	i	-16	i	x
Cc1cc(C)n(/N=C/c2cc(Cl)cc(Cl)c2O)c(=O)c1	i	i	15*	-1	i	-0.86
CCOC(=O)CSc1ccc(S(=O)(=O)N(C)C2CCCCC2)cc1[N+](=O)[O-]	i	i	i	-4	-10*	-2.3
Cc1ccc(Cl)cc1N1CCN(C(=O)C2(S(=O)(=O)c3ccc(Cl)cc3)CC2)CC1	i	6*	i	-11	i	0.33
Cc1ccc(C(C)C)c(OCCNC(=S)Nc2cccc3ccccc23)c1	i	8*	i	-9	i	x
CCn1c2ccccc2c2cc(N=C3SC(CC(=O)Nc4ccccc4OC)C(=O)N3CCOC)ccc21 (stereo not given)	-7.1*	i	i	-4	i	-0.32
C=CC1CN(C(=O)OCC(Cl)(Cl)Cl)C2CC3c4ccc(OC)cc4NC3C3CC1C2CO3 (stereo not given)	i	7*	i	-17	x	x
CCN(C(=O)c1ccc2c(c1)OCO2)C1CCS(=O)(=O)C1 (stereo not given)	i	i	i	-8	i	x
CCCn1c(=O)c(C(=O)NCCc2ccc(Cl)cc2)c(O)c2ccccc21	i	7*	i	-7	i	x
Cc1c(Cl)cccc1NC(=O)CN1CCC(C(O)(c2ccccc2)c2ccccc2)CC1	i	11*	i	-14	i	-1.2
O=C(NCc1ccncc1)c1ccccc1Nc1ccc(SC(F)F)cc1	i	i	i	-2	i	x
COc1ccc(-c2cn(CCN)c(-c3ccncc3)n2)cc1	x	x	x	x	i	x
Cc1ccc(-n2nc(C(=O)c3ccccc3)n3c(=O)c(Cc4ccccc4)nnc23)cc1	i	i	i	-17	i	1.8
CCOc1cc(NC(=S)N2CCC(C(N)=O)CC2)c(C(=O)OC)cc1OCC	i	i	i	11*	i	0.01
CC(Sc1ccc(Cl)cc1)C(=O)NCc1ccc2c(c1)OCO2 (stereo not given)	i	i	i	-5	i	-0.26

Assay outcomes: PubChem, several laboratories
